Measured values reported in ChEMBL document CHEMBL1143359, “Synthesis and in vitro anti-proliferative activity of beta-elemene monosubstituted derivatives in HeLa cells mediated through arrest of cell cycle at the G1 phase” (Bioorg Med Chem, 2009).
The source made the active and inactive calls. The rule behind the calls is not given here.

The compounds below were run on HeLa (assay: Antiproliferative activity against human HeLa cells after 24 hrs by WST-1 assay).
Assay type: functional, cell-based
Outline: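 HeLa cells grown in RPMI 1640 with 10% inactivated FBS, penicillin, streptomycin and L-glutamine at 37 °C under 5% CO2. They were trypsinized, seeded at 5 × 10³ cells/well, and left 12 h. Compounds were added at five concentrations for 24 h. WST-1 was added and absorbance read at 450 nm. IC50 was calculated from absorbance.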

| Compound | IC50 [µM] |
| --- | --- |
| C=C[C@]1(C)CC[C@@H](C(=C)COCCOC)C[C@H]1C(=C)C | 238 |
| C=C[C@]1(C)CC[C@@H](C(=C)CNC(C)(C)C)C[C@H]1C(=C)C | 25.4 |
| C=C[C@]1(C)CC[C@@H](C(=C)COCC)C[C@H]1C(=C)C | 106 |
| C=C[C@]1(C)CC[C@@H](C(=C)COC)C[C@H]1C(=C)C | 212 |
| C=C[C@]1(C)CC[C@@H](C(=C)COCCCC)C[C@H]1C(=C)C | 266 |
| C=C[C@]1(C)CC[C@@H](C(=C)C)C[C@H]1C(=C)C | 236 |

These reach a lower IC50. Values come first.

| IC50 [µM] | Compound |
| --- | --- |
| 5.9 | C=C[C@]1(C)CC[C@@H](C(=C)CNC2CCCCCCC2)C[C@H]1C(=C)C |
| 0.52 | C=C[C@]1(C)CC[C@@H](C(=C)CNC2CCCC2)C[C@H]1C(=C)C |
| 0.04 | C=C[C@]1(C)CC[C@@H](C(=C)CNC(C)C)C[C@H]1C(=C)C |
| 3.39 | C=C[C@]1(C)CC[C@@H](C(=C)CNC2CCCCC2)C[C@H]1C(=C)C |
| 14.3 | C=C[C@]1(C)CC[C@@H](C(=C)CN(CC)CC)C[C@H]1C(=C)C |
| 10.8 | C=C[C@]1(C)CC[C@@H](C(=C)CNCCCC)C[C@H]1C(=C)C |
| 15.7 | C=C[C@]1(C)CC[C@@H](C(=C)Cn2ccnc2)C[C@H]1C(=C)C |

These compounds were tested on HeLa (assay: Cell cycle arrest in human HeLa cells assessed as increase in G1 phase cells after 24 hrs by flow cytometry using propidium iodide staining).
Assay type: functional, cell-based
Outline: (§1)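 After 24 h drug exposure at 37 °C, HeLa cells were trypsinized. About 1 × 10⁶ cells were washed twice in cold PBS and fixed overnight in chilled 75% methanol at −20 °C. DNA content was measured by propidium iodide flow cytometry, and the percentage of cells in each cycle phase was calculated. Untreated cultures served as controls.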

| Compound | Activity |
| --- | --- |
| C=C[C@]1(C)CC[C@@H](C(=C)COCCOC)C[C@H]1C(=C)C | Active |
| C=C[C@]1(C)CC[C@@H](C(=C)CNC(C)(C)C)C[C@H]1C(=C)C | Active |
| C=C[C@]1(C)CC[C@@H](C(=C)CNC2CCCCCCC2)C[C@H]1C(=C)C | Active |
| C=C[C@]1(C)CC[C@@H](C(=C)CNC2CCCC2)C[C@H]1C(=C)C | Active |
| C=C[C@]1(C)CC[C@@H](C(=C)COCC)C[C@H]1C(=C)C | Active |
| C=C[C@]1(C)CC[C@@H](C(=C)CNC(C)C)C[C@H]1C(=C)C | Active |
| C=C[C@]1(C)CC[C@@H](C(=C)COC)C[C@H]1C(=C)C | Active |
| C=C[C@]1(C)CC[C@@H](C(=C)COCCCC)C[C@H]1C(=C)C | Active |
| C=C[C@]1(C)CC[C@@H](C(=C)CNC2CCCCC2)C[C@H]1C(=C)C | Active |
| C=C[C@]1(C)CC[C@@H](C(=C)C)C[C@H]1C(=C)C | Active |
| C=C[C@]1(C)CC[C@@H](C(=C)CN(CC)CC)C[C@H]1C(=C)C | Active |
| C=C[C@]1(C)CC[C@@H](C(=C)CNCCCC)C[C@H]1C(=C)C | Active |
| C=C[C@]1(C)CC[C@@H](C(=C)Cn2ccnc2)C[C@H]1C(=C)C | Active |

What follows are compounds tested on HeLa (assay: Decrease in CyclinD1 protein expression in human HeLa cells after 24 hrs by Western blotting).
Assay type: functional, cell-based
Outline: (§2)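 HeLa cells were treated 24 h, trypsinized, washed in ice-cold PBS and lysed on ice in RIPA with PMSF. Lysates were clarified at 12,000 rpm, 4 °C, 15 min, and protein was measured by Bradford. Extracts ran on 12% SDS–PAGE onto PVDF, with milk/Tween blocking for 2 h. Rabbit anti-cyclin D1 and anti-Rb (1:100) and biotinylated anti-rabbit (1:400) were each applied 1 h at 37 °C, with ABC detection. β-actin was the loading control.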

| Compound | Activity |
| --- | --- |
| C=C[C@]1(C)CC[C@@H](C(=C)CNCCCC)C[C@H]1C(=C)C | Active |

What follows are compounds tested on HeLa (assay: Decrease in Rb protein expression in human HeLa cells after 24 hrs by Western blotting).
Assay type: functional, cell-based
Outline: as §2

| Compound | Activity |
| --- | --- |
| C=C[C@]1(C)CC[C@@H](C(=C)CNCCCC)C[C@H]1C(=C)C | inactive |

The compounds below were run on HeLa (assay: Decrease in Rb phosphorylation in human HeLa cells after 24 hrs by Western blotting).
Assay type: functional, cell-based
Outline: as §2

| Compound | Activity |
| --- | --- |
| C=C[C@]1(C)CC[C@@H](C(=C)CNCCCC)C[C@H]1C(=C)C | Active |

Each compound was assayed on HeLa (assay: Cell cycle arrest in human HeLa cells assessed as decrease in S phase cells after 24 hrs by flow cytometry using propidium iodide staining).
Assay type: functional, cell-based
Outline: as §1

| Compound | Activity |
| --- | --- |
| C=C[C@]1(C)CC[C@@H](C(=C)CNCCCC)C[C@H]1C(=C)C | Active |

These compounds were tested on HeLa (assay: Cell cycle arrest in human HeLa cells assessed as decrease in G2-M phase cells after 24 hrs by flow cytometry using propidium iodide staining).
Assay type: functional, cell-based
Outline: as §1

| Compound | Activity |
| --- | --- |
| C=C[C@]1(C)CC[C@@H](C(=C)CNCCCC)C[C@H]1C(=C)C | Active |
